# From ChEMBL document CHEMBL1158585, “Oploxynes A and B, polyacetylenes from the stems of Oplopanax elatus” (J Nat Prod, 2010)
# Calls of active or inactive are those of the source. The calls are words filed in the database; no cut-off is given here.
# Legend:
# [1] = tested on: RAW264.7; test: Cytotoxicity in mouse RAW264.7 cells; format: cell-based
# [2] = tested on: RAW264.7; test: Antiinflammatory activity in lipopolysaccharide-induced mouse RAW264.7 cells assessed as inhibition of nitric oxide production after 20 to 24 hrs by Griess method; format: functional, cell-based
# How it was run: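 RAW264.7 cells seeded at 1 × 10⁵ cells/well and left 6 h to attach, then given phenol red-free medium with 1 µg/mL E. coli LPS (strain 055:B5), with or without compound, for 20-24 h. Compounds were serially diluted. Supernatant nitrite read by Griess reagent, absorbance at 540 nm, against a NaNO₂ standard curve. Control got 0.5% (v/v) DMSO. Triplicate wells.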
# [3] = tested on: RAW264.7; test: Antiinflammatory activity in lipopolysaccharide-induced mouse RAW264.7 cells assessed as inhibition of prostaglandin E2 production after 20 to 24 hrs; format: functional, cell-based
# How it was run: (§1)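 PGE₂ made from endogenous arachidonic acid was measured with a commercial PGE₂ parameter assay kit, following the manufacturer's protocol.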
# [4] = tested on: RAW264.7; test: Antiinflammatory activity in lipopolysaccharide-induced mouse RAW264.7 cells assessed as inhibition of prostaglandin E2 production at 8 uM after 24 hrs; format: functional, cell-based; how it was run: as §1
# [5] = tested on: RAW264.7; test: Antiinflammatory activity in lipopolysaccharide-induced mouse RAW264.7 cells assessed as inhibition of nitric oxide production at 8 uM after 24 hrs by Griess method; format: functional, cell-based
# How it was run: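 RAW264.7 cells seeded at 1 × 10⁵ cells/well and left 6 h to attach, then exposed to compound at 8 µM for 24 h in phenol red-free medium with 1 µg/mL E. coli LPS (strain 055:B5). Supernatant nitrite read by Griess reagent at 540 nm against a NaNO₂ standard curve. Control got 0.5% (v/v) DMSO. Triplicate wells.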
SMILES,IC50 [1],IC50 [2],IC50 [3],inhibition [4],inhibition [5]
C=CC(O)C#CC#C[C@@H](O)/C=C\CCCCCCC (mixture of isomers),3770 nM,1280 nM,1540 nM,–,–
CCCCCCC/C=C\[C@H](O)C#CC#C[C@@H](O)CC [OPLOPANDIOL],> 40000 nM,2720 nM,2990 nM,Active,Active
CCCCCCC[C@@H]1O[C@@H]1[C@H](O)C#CC#C[C@@H](O)CC [OPLOXYNE A],> 40000 nM,1980 nM,3080 nM,Active,Active
CCCCCCC[C@@H](OC)[C@H](O)[C@H](O)C#CC#C[C@@H](O)CC [OPLOXYNE B],> 40000 nM,> 40000 nM,> 40000 nM,–,–
